From ChEMBL document CHEMBL1125426, “Muscarinic receptor subtype specificity of (N,N-dialkylamino)alkyl 2-cyclohexyl-2-phenylpropionates: cylexphenes (cyclohexyl-substituted aprophen analogues)” (J Med Chem, 1992)

What was measured:
[1] = biological target: T1, Muscarinic acetylcholine receptor M1 (Homo sapiens, UniProt P11229); assay: Antimuscarinic potency and subset specificity was characterised by its inhibition of the [3H]NMS Binding to Muscarinic acetylcholine receptor M1 subtype
T1 sequence (P11229 whole entry): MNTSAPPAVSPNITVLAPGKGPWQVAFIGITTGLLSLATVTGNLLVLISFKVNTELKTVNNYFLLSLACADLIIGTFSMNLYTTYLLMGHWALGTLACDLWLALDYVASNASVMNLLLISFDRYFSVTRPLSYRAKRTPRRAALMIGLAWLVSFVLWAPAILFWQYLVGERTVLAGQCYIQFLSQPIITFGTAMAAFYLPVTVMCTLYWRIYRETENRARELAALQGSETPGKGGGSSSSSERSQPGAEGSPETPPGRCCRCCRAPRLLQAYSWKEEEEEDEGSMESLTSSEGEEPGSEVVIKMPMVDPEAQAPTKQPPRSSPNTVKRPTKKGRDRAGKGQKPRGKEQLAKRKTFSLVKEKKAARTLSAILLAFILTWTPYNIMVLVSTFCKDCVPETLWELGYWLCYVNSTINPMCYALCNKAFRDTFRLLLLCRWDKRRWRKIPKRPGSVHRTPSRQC
Method in brief: (§1)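 Membranes, by hypotonic lysis (2 mM Tris-HCl pH 7.2, 1 mM EDTA) and 50000g spins, from A9 L cells stably carrying cloned brain m1 or m3, heart (M2) or NG108-15 cells (M4). 150-300 µg protein incubated 60 min at 37 °C in PBS pH 7.2 with 0.5 nM [3H]NMS and varied compound levels. Filtration and scintillation counting. Nonspecific binding taken with 1 µM atropine. Ki from LIGAND with KD 235 (m1), 426 (M2), 164 (m3), 144 (M4) pM. Three to six experiments.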

[2] = biological target: T2, Muscarinic acetylcholine receptor M3 (Homo sapiens, UniProt P20309); assay: Antimuscarinic potency and subset specificity was characterised by its inhibition of the [3H]NMS Binding to Muscarinic acetylcholine receptor M3 subtype
Method in brief: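 Membranes from A9 L cells stably transfected with cloned m3 receptor (brain library), lysed in 2 mM Tris-HCl pH 7.2/1 mM EDTA, centrifuged 50000g. 150-300 µg protein incubated 60 min, 37 °C with 0.5 nM [3H]NMS plus varied compound concentrations in PBS pH 7.2; filtration, scintillation counting. Nonspecific binding: 1 µM atropine. Ki via LIGAND using KD 164 pM; mean of 3-6 experiments ± SD.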

[3] = Selectivity index is defined as the ratio of Ki value for m3 receptor / Ki value for M4 receptor
[4] = biological target: Muscarinic acetylcholine receptor M1 and M3 (Homo sapiens) (UniProt P20309+P11229); assay: Selectivity index is defined as the ratio of Ki value for m1 receptor / Ki value for m3 receptor; format: protein assay
[5] = Selectivity ratio relative to atropine is [(atropine IC50 value for pancreas)/(compound IC50 value for pancreas)] / [(atropine KB value for ileum) /(compound KB value for ileum)]; format: tissue-based
Method in brief: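 Rat pancreatic acini from male Sprague-Dawley rats, collagenase digested, exposed to 10^-5 M carbachol with varied compound levels. […] Ileum KB comes from Schild plots on male guinea pig distal ileum at 37 °C, ACh-induced isometric contraction, compound added 30 s before ACh. Ratio as printed, referenced to atropine.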

[6] = biological target: T3, Muscarinic acetylcholine receptor M4 (Homo sapiens, UniProt P08173); assay: Antimuscarinic potency and subset specificity was characterised by its inhibition of the [3H]NMS Binding to Muscarinic acetylcholine receptor M4 subtype; method in brief: as §1
T3 sequence (P08173 whole entry): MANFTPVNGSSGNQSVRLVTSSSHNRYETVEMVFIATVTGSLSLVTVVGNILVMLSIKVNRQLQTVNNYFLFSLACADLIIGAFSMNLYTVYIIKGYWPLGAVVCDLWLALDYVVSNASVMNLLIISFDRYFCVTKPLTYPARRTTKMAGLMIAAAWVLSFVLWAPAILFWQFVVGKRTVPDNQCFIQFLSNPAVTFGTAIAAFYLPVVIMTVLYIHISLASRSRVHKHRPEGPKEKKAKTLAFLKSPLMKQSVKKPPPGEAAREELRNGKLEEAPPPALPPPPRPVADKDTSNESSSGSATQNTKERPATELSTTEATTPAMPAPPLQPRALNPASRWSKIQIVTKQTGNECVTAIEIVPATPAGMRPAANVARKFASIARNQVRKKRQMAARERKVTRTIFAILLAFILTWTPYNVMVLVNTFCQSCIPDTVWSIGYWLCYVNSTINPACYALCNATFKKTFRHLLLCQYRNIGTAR

[7] = biological target: T4, Muscarinic acetylcholine receptor M2 (Homo sapiens, UniProt P08172); assay: Antimuscarinic potency and subset specificity was characterised by its inhibition of the [3H]NMS Binding to Muscarinic acetylcholine receptor M2 subtype; method in brief: as §1
T4 sequence (P08172 whole entry): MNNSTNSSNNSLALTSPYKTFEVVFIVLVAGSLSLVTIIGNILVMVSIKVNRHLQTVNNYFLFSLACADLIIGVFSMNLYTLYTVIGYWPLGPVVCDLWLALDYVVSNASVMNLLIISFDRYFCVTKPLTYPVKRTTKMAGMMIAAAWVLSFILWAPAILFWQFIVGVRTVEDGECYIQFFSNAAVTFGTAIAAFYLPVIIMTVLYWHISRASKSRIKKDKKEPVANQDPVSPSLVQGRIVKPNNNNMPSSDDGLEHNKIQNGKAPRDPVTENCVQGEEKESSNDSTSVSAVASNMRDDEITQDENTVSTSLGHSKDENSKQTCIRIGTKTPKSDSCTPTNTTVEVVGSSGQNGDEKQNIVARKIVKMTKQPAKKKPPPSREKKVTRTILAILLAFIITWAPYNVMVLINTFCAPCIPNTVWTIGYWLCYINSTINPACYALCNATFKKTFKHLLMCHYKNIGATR

[8] = biological target: T2, Muscarinic acetylcholine receptor M3; assay: Antimuscarinic potency and subset specificity was characterised by its inhibition of the [3H]NMS Muscarinic acetylcholine receptor M3 subtype; method in brief: as §1
[9] = biological target: T1, Muscarinic acetylcholine receptor M1; assay: Antimuscarinic potency and subset specificity was characterised by inhibition of the [3H]NMS Binding to Muscarinic acetylcholine receptor M1 subtype; method in brief: as §1
[10] = biological target: T4, Muscarinic acetylcholine receptor M2; assay: Antimuscarinic potency and subset specificity was characterised by inhibition of the [3H]NMS Binding to Muscarinic acetylcholine receptor M2 subtype; method in brief: as §1

Sequence of Muscarinic acetylcholine receptor M1 and M3 (Homo sapiens) (P20309 whole entry, looked up, one chain of several): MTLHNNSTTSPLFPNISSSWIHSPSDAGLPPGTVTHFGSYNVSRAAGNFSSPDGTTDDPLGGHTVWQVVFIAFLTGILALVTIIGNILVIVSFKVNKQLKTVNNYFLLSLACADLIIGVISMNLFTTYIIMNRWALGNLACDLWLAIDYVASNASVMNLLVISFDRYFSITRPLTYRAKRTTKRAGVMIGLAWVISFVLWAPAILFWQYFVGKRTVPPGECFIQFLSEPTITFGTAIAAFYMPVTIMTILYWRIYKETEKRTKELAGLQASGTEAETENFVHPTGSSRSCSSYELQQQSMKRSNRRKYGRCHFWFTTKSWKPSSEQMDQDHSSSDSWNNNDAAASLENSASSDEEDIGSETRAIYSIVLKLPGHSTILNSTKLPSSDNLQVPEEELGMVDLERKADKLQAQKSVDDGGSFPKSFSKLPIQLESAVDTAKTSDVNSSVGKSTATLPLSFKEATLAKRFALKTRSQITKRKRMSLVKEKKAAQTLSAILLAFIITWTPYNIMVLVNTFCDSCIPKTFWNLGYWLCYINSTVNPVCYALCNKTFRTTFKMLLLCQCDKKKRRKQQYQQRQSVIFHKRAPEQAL
T2 sequence (P20309 whole entry): as the sequence (P20309 whole entry, looked up, one chain of several) above

With `CCN(CC)CCCOC(=O)C(C)(c1ccccc1)C1CCCCC1` (centres undefined) the Ki [1] was 2.9 nM, the Ki [2] was 4 nM and the Selectivity ratio [3] was 1.2. For the same molecule, the Selectivity ratio [4] was 1.4, the Selectivity [5] was 19.1 and the Ki [6] was 4.6 nM. For the same molecule, the Ki [7] was 19.7 nM.
Work on `CN(C)CCCOC(=O)C(C)(c1ccccc1)C1CCCCC1` (centres undefined) yielded a Ki [1] of 1.9 nM, a Ki [2] of 1.7 nM and a Selectivity ratio [3] of 0.9. For the same molecule, the Selectivity ratio [4] was 0.9, the Selectivity [5] was 30.8 and the Ki [6] was 1.5 nM. For the same molecule, the Ki [7] was 26.9 nM.
With `CCN(CC)CCOC(=O)C(C)(c1ccccc1)C1CCCCC1` (centres undefined) the Ki [1] was 4 nM, the Selectivity ratio [3] was 1.9 and the Selectivity ratio [4] was 2.5. It also gave a Selectivity [5] of 16.7, a Ki [6] of 18.5 nM and a Ki [8] of 9.9 nM. For the same molecule, the Ki [7] was 23.4 nM.
For `CCN(CC)CCCCOC(=O)C(C)(c1ccccc1)C1CCCCC1` (centres undefined), the Ki [1] was 111 nM, the Ki [2] was 160 nM and the Ki [6] was 209 nM. For the same molecule, the Ki [7] was 248 nM.
Molecule `CCN(CC)CCCCCOC(=O)C(C)(c1ccccc1)C1CCCCC1` (centres undefined) has a Ki [1] of 298 nM, a Ki [2] of 178 nM and a Selectivity ratio [3] of 1. For the same molecule, the Selectivity ratio [4] was 0.6, the Selectivity [5] was 11.5 and the Ki [6] was 173 nM. The Ki [7] was 246 nM.
For `CCN(CC)CCOC(=O)C(C)(c1ccccc1)c1ccccc1` [APROFENE], the Ki [9] was 2.1 nM, the Ki [10] was 9.3 nM and the Ki [6] was 7.4 nM.
Work on `CN(C)CCCCOC(=O)C(C)(c1ccccc1)C1CCCCC1` (centres undefined) yielded a Ki [1] of 40.7 nM, a Ki [2] of 31.2 nM and a Ki [6] of 65.6 nM. For the same molecule, the Ki [7] was 258 nM.
